Screening data (PubChem)
TAAR1 agonist: agonists of human TAAR1; CHO RD-HGA16 TAAR1, Fluo-8 calcium fluorescence; vehicle wells 0%, saturating PEA agonist 100%; Q96RJ0; activation, % at 3 µM; 360,000 compounds, 0.99% hits; AID 624467;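 active means activation above the mean activation of all test compounds in the run plus 3 SD, cut at about 38% in these data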
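System: CHO-derived RD-HGA16 cells with stable Gα16 and human TAAR1. Times: 17-24 h plating, Fluo-8 75 min 37 °C, 30 min RT. Measured by: calcium-sensitive Fluo-8 signal, excitation 470-495, emission 515-575 nm. Read-out basis: % activation relative to PEA EC100 response. Control set: DMSO and PEA EC100. Repeats: no replicates (n 1).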
OXTR ag: human OXTR agonism. P30559. activation, % at 3 µM. CHO-OTR cells, Fluo-8 calcium fluorescence; normalized: DMSO 0%, oxytocin 100%. AID 2435. 320,000 compounds, 0.32% hits;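 active means activation above the mean of all tested compounds plus 3 SD, cutoff set per screening run, cut at about 20% in these data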;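 further: peak over basal fluorescence ratio from a 100 s FLIPR kinetic read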
OXTR potentiate: human OXTR potentiation | P30559 | CHO-OTR cells, Fluo-8 calcium fluorescence, potentiator mode; 0% = oxytocin EC15, 100% = EC100 | activation, % at 3 µM | 320,000 compounds, 0.061% hits | AID 2445;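 active means activation above that plate's cutoff, the mean activation of tested compounds plus 3 SD, cut at about 6.6% in these data, passing the limit was not always enough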;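 further: 100% uses oxytocin at 75 nM as the full agonist control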
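Dosing: Single dose, 3.0 µM nominal final compound concentration | Material: Human OTR in CHO cells | Technique: Kinetic Fluo-8 calcium fluorescence | Benchmarks: EC15 oxytocin alone as 0%, 75 nM oxytocin as 100% | Probe or stimulus: Oxytocin at about EC15, sub-maximal agonist stimulus | Incubation: Compound 6 min at room temperature before oxytocin, 100 s read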
V1R ag counter: activates human V1a receptor in oxytocin agonist counter-screen. P37288. CHO-V1R cells, Fluo-8 calcium fluorescence, agonist mode; 0% DMSO, 100% 3 nM vasopressin. activation, % at 3 µM. AID 2797. 320,000 compounds, 0.25% hits;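 active means activation above the mean activation of all tested compounds plus 3 SD, per screening run, cut at about 20% in these data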;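 further: signal is peak over basal fluorescence ratio across a 100 second FLIPR read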
Target sequence (P37288 whole entry, looked up): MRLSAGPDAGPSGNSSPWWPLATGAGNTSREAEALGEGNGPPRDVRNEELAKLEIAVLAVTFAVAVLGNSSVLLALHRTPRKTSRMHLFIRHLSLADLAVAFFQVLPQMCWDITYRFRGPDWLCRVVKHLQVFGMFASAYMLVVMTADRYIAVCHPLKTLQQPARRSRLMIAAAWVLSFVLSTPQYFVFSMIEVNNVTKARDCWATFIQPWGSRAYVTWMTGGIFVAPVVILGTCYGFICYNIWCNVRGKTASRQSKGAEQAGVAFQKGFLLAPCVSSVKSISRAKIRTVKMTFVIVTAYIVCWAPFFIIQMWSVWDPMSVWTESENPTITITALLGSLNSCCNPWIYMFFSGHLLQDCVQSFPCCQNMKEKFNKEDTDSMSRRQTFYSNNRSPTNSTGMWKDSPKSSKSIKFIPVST
TAAR1 antagonist: antagonists of human TAAR1. CHO RD-HGA16 TAAR1, Fluo-8 calcium fluorescence, antagonist. inhibition, % at 3 µM. AID 624466. Q96RJ0. 360,000 compounds, 1.5% hits;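 active means inhibition above a per-plate cutoff, the mean inhibition of test compounds on that plate plus 3 SD, cut at about 49% in these data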;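 further: 0% = DMSO plus EC80 beta-PEA response and 100% = DMSO alone without agonist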
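Material: RD-HGA16 CHO cells with stable hTAAR1 and Gα16; Dosing: single nominal final test compound concentration of 3 µM; Schedule: seeding 17-24 h prior, 75-min 37 °C, 30-min RT dye loading; Detection: kinetic Fluo-8 calcium fluorescence measurement; Measure: % inhibition from peak post-agonist over basal fluorescence ratio; Benchmarks: vehicle and agonist controls.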
TAAR1 ag confirm: confirmation of human TAAR1 agonists; shares compounds with TAAR1 agonist; CHO RD-HGA16 TAAR1, Fluo-8 calcium fluorescence; scaled: DMSO 0%, maximal phenethylamine 100%; activation, % at 3 µM; 2,400 compounds, 82% hits; AID 651783;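 active means activation above a cutoff set at the run's mean compound activation plus 3 SD, cut at about 39% in these data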
Ga16 ag counter: nonselective agonism, TAAR1 counter-screen | shares compounds with TAAR1 agonist | CHO-Ga16 parental, Fluo-8 calcium fluorescence; normalized to maximal ATP response, DMSO zero | activation, % at 3 µM | 2,400 compounds, 50% hits | AID 651787;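 active means activation above the run cutoff, the mean activation over all tested wells plus 3 SD, cut at about 12% in these data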;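 further: 0% = DMSO wells and 100% = maximal ATP response on the peak over basal ratio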
TAAR1 desensitize: human TAAR1 agonist that also desensitizes the receptor; shares compounds with TAAR1 agonist; CHO RD-HGA16 hTAAR1, Fluo-8 calcium, beta-PEA response inhibition; inhibition, % at 3 µM; 2,400 compounds, 46% hits;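 active means inhibition above the run cutoff, the mean inhibition of all test compounds plus 3 SD, cut at about 49% in these data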;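 further: beta-PEA stimulus applied at its EC80; loss of beta-PEA calcium signal after compound pretreatment read as receptor desensitization; 0% = DMSO with beta-PEA at EC80 and 100% = DMSO alone without agonist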
Ga16 antag count: nonselective Ga16 antagonist in TAAR1 agonist counter-screen. shares compounds with TAAR1 agonist. CHO-Ga16 ATP-induced calcium, Fluo-8 fluorescence. inhibition, % at 3 µM. 2,400 compounds, 39% hits;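 active means inhibition above the plate's mean compound inhibition plus 3 SD, computed per plate, cut at about 22% in these data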;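 further: 0% = EC80 ATP with DMSO and 100% = DMSO wells without ATP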
* hit, by the source's call. Rows were chosen to be rich in hits. Some 2.3% of all compounds tested hit in one or more screens of this group.

CCC(CC)COC(=O)C1=C(C)NC(=O)NC1c1ccc(N(C)C)cc1 (stereo unspecified) was read as TAAR1 agonist -2, OXTR ag -2, OXTR potentiate -5, V1R ag counter -1 and TAAR1 antagonist -23.
For O=C(Cn1cc(S(=O)(=O)Cc2ccccc2F)c2ccccc21)N1CCOCC1 the results were TAAR1 agonist 7, OXTR ag 1, OXTR potentiate -7, V1R ag counter 0 and TAAR1 antagonist -8.
`Nc1ccc2c3c(cccc13)C(=O)N(c1ccccc1)C2=O` gave TAAR1 agonist 403*, TAAR1 antagonist 85*, TAAR1 ag confirm 176*, Ga16 ag counter 147*, TAAR1 desensitize 53* and Ga16 antag count 50*.
Cc1cc(C)nc(/N=C(\N)Nc2ccc(SC(F)F)cc2)n1 was read as TAAR1 agonist 102*, OXTR ag 32*, OXTR potentiate -10, V1R ag counter 28*, TAAR1 antagonist 95*, TAAR1 ag confirm 99*, Ga16 ag counter 63*, TAAR1 desensitize 98* and Ga16 antag count 69*.
`CCOc1ccc(C(C(=O)NC2CCCC2)N(CCCO)C(=O)c2ccc(-c3ccccc3)[nH]2)cc1` (stereo unspecified) gave TAAR1 agonist 7, OXTR ag -3, OXTR potentiate -9, V1R ag counter -1 and TAAR1 antagonist 32.
`FC(F)C(F)(F)c1cc(-c2ccc(Cl)cc2)n[nH]1` gave TAAR1 agonist 63*, OXTR ag 21*, OXTR potentiate -19, V1R ag counter 22*, TAAR1 antagonist 49, TAAR1 ag confirm 57*, Ga16 ag counter 22*, TAAR1 desensitize 48 and Ga16 antag count 26*.
For COc1ccccc1C(O)(c1ccccc1)c1ccccc1OC the results were TAAR1 agonist 0 and TAAR1 antagonist 5.
`Cc1ccc(CNC(=O)OC2CC3CC2[C@H]2CCCCN2C3=O)cc1` (stereo partly specified) gave TAAR1 agonist 54*, TAAR1 antagonist -11, TAAR1 ag confirm 0, Ga16 ag counter 0, TAAR1 desensitize 10 and Ga16 antag count 13.
Screening Cc1ccccc1OCc1nnc(SCC(=O)Nc2ccc3c(c2)oc2ccccc23)n1C returned TAAR1 agonist 8, OXTR ag 1, OXTR potentiate 0, V1R ag counter 0 and TAAR1 antagonist 4.
Screening O=C(/C=C/c1ccc2c(c1)OCO2)NCCSCc1c(Cl)cccc1Cl returned TAAR1 agonist 1, OXTR ag 3, OXTR potentiate -7, V1R ag counter 3 and TAAR1 antagonist 3.
For N#Cc1c(N)n[nH]c1Cc1cccc2ccccc12 the results were TAAR1 agonist 0, OXTR ag 2, OXTR potentiate -5, V1R ag counter 1 and TAAR1 antagonist -5.
CC(=O)N1CCN(CC(O)COc2ccc(S(=O)(=O)N3CCOCC3)cc2)CC1 (stereo unspecified) was read as TAAR1 agonist 0, OXTR ag 1, OXTR potentiate 3, V1R ag counter 1 and TAAR1 antagonist 26.
`CCOc1ccc(-c2c(C(=O)N/N=C/c3ccco3)nnn2-c2nonc2N)cc1` gave TAAR1 agonist 92*, OXTR ag 6, OXTR potentiate -6, V1R ag counter 16, TAAR1 antagonist -13, TAAR1 ag confirm 64*, Ga16 ag counter 49*, TAAR1 desensitize 16 and Ga16 antag count 6.
Screening CCC(C)(C)NC(=O)C(c1cccc(OC)c1)N(C(=O)c1ccn[nH]1)c1cccc(OC)c1 (stereo unspecified) returned TAAR1 agonist 50*, OXTR ag 1, OXTR potentiate -5, V1R ag counter 1, TAAR1 antagonist 39, TAAR1 ag confirm 26, Ga16 ag counter 14*, TAAR1 desensitize 39 and Ga16 antag count 28*.
`O=C(Nc1ccccc1NC(=O)c1ccco1)c1ccccc1` gave TAAR1 agonist -1, OXTR ag 0, OXTR potentiate 5, V1R ag counter 0 and TAAR1 antagonist 6.
Cc1cc(NS(=O)(=O)c2c(C)[nH]c(=O)[nH]c2=O)ccc1Br was read as TAAR1 agonist 73*, TAAR1 antagonist 37, TAAR1 ag confirm 0, Ga16 ag counter 4, TAAR1 desensitize 6 and Ga16 antag count 7.
O=C(O)/C=C/C(=O)NCCC1=CCCCC1 was read as TAAR1 agonist 73*, OXTR ag 1, OXTR potentiate -3, V1R ag counter 0, TAAR1 antagonist 84*, TAAR1 ag confirm 95*, Ga16 ag counter 0, TAAR1 desensitize 97* and Ga16 antag count 7.
For COc1ccc(CNC(=O)C(c2ccncc2)N(C(=O)Cc2cccs2)c2cccc(C)c2)cc1 (stereo unspecified) the results were TAAR1 agonist 3, OXTR ag -2, OXTR potentiate -7, V1R ag counter -1 and TAAR1 antagonist 12.
Cc1cc(N(CCO)CCO)nc(-n2nc(C)cc2C)n1 was read as TAAR1 agonist 5, OXTR ag 0, OXTR potentiate 1, V1R ag counter 2 and TAAR1 antagonist -3.
For CCOc1ccc(NC(=O)Cn2nnc(-c3ccccc3F)n2)cc1 the results were TAAR1 agonist 75*, OXTR ag 1, OXTR potentiate -3, V1R ag counter 0, TAAR1 antagonist 32, TAAR1 ag confirm 29, Ga16 ag counter 4, TAAR1 desensitize 11 and Ga16 antag count 12.
Screening C=CCc1c(C)[nH]c(=O)[nH]c1=O returned TAAR1 agonist 72*, OXTR ag 1, OXTR potentiate -2, V1R ag counter 0, TAAR1 antagonist -21, TAAR1 ag confirm 6, Ga16 ag counter 4, TAAR1 desensitize -1 and Ga16 antag count 7.
Screening CCC(=O)NNC(=O)c1cc(COc2cc(Cl)cc(Cl)c2)on1 returned TAAR1 agonist 55*, OXTR ag 4, OXTR potentiate -4, V1R ag counter 2, TAAR1 antagonist 19, TAAR1 ag confirm 40*, Ga16 ag counter 21*, TAAR1 desensitize 21 and Ga16 antag count 16.
